One may read the IC50 as the concentration needed to halve the response being measured.

In assay [1] the test system is A549 (human lung cancer) cells. Description: MTT cytotoxicity assay, A549. The class given is cell-based. Summed up: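 A549 lung cancer cells grown in low-glucose DMEM with 10% FBS and penicillin/streptomycin (37 °C, 5% CO2). Plated at 1 × 10^4 cells/well. Treated 48 h with dicopper complexes (1–400 or 1–1000 μM) or cisplatin (0.1–20 μM). Wells rinsed with PBS, then MTT 0.5 mg mL–1 for 3 h and DMSO. IC50 from viability vs log[conc]; ≥3 repeats, mean ± SD. SF = IC50(WI-38)/IC50(A549).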
A general note: Tetrazolium assays rely on reduction of a dye to a coloured formazan, in cell work by metabolically active cells.

Assay [2] relates to HeLa (human cervical cancer) cells. The assay is described as follows: MTT cytotoxicity assay, HeLa. As to conditions: read-out: IC50 HeLa (cancer), cervical, 48 h, mean ± SD. It counts as cell-based. Summed up: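 HeLa cervical cancer cells maintained in high-glucose D-MEM with 10% FBS and penicillin/streptomycin at 37 °C, 5% CO2. 1 × 10^4 cells/well incubated 48 h with dicopper complexes (1–400 or 1–1000 μM) or cisplatin (0.1–20 μM); blank and control wells got medium only. PBS wash, MTT (0.5 mg mL–1, 3 h), formazan dissolved in DMSO. IC50 from viability vs log[conc]; ≥3 repeats, mean ± SD.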

Assay [3] concerns 2C6 (human embryonic pancreas normal) cells. The assay is described as follows: MTT cytotoxicity assay, 2C6. The class given is cell-based. As to conditions: read-out: IC50 2C6 (normal), pancreas, 48 h, mean ± SD. Summed up:
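2C6 pancreas normal cells kept in Ham F10 with 10% newborn calf serum, 5% FBS, 2.5% horse serum and penicillin/streptomycin at 37 °C, 5% CO2. Seeded at 1 × 10^4 cells/well. Exposed 48 h to dicopper complexes (1–400 or 1–1000 μM) or cisplatin (0.1–20 μM); medium-only controls. PBS rinses, MTT 0.5 mg mL–1 for 3 h, DMSO solubilisation. IC50 from viability vs log[conc]; ≥3 repeats, mean ± SD.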

Assay [4] relates to PK-59 (pancreas cancer) cells. Description: MTT cytotoxicity assay, PK-59. It counts as cell-based, human. Summed up: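 PK-59 pancreas cancer cells cultured in RPMI 1640 with 10% FBS and penicillin/streptomycin (37 °C, humidified 5% CO2). 1 × 10^4 cells/well exposed 48 h to dicopper complexes (1–400 or 1–1000 μM) or cisplatin (0.1–20 μM). After PBS rinses, MTT 0.5 mg mL–1 for 3 h, then DMSO. IC50 from viability vs log[conc]; ≥3 repeats, mean ± SD. SF = IC50(2C6)/IC50(PK-59).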

Assay [5] deals with WI-38 (human lung fibroblast normal) cells. The assay is described as follows: MTT cytotoxicity assay, WI-38. It counts as cell-based. As to conditions: read-out: IC50 WI-38 (normal), lung, 48 h, mean ± SD. Summed up:
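WI-38 lung fibroblast normal cells grown in Eagle's MEM with 10% FBS and penicillin/streptomycin at 37 °C, 5% CO2. 1 × 10^4 cells/well given dicopper complexes (1–400 or 1–1000 μM) or cisplatin (0.1–20 μM) for 48 h; medium-only controls. PBS rinses, MTT 0.5 mg mL–1 for 3 h, DMSO solubilisation. IC50 from viability vs log[conc]; ≥3 repeats, mean ± SD.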

Regarding `N.N.[Cl][Pt][Cl]` [cisplatin], the “SF (selectivity factor), lung” value in assay [1] ((IC50 of normal cells)/(IC50 of cancer cells), WI-38/A549, 48 h) was 2.5. The half-maximal inhibitory concentration (IC50) came to 1830 ± 30 nM in assay [1] (read-out: IC50 A549 (cancer), lung, MTT assay, 48 h, mean ± SD); 930 ± 10 nM in assay [2]; 1150 ± 80 nM in assay [3]; 2010 ± 20 nM in assay [4] (read-out: IC50 PK-59 (cancer), pancreas, MTT assay, 48 h, mean ± SD); 4.55 ± 0.03 µM in assay [5]. Also, in assay [4] ((IC50 of normal cells)/(IC50 of cancer cells), 2C6/PK-59, 48 h), the “SF (selectivity factor), pancreas” value turned out to be 0.6.

The values are drawn from publication PMC10413468 (ACS Omega, 2023).
